According to ChEMBL document CHEMBL4190394, “Discovery of Novel Pazopanib-Based HDAC and VEGFR Dual Inhibitors Targeting Cancer Epigenetics and Angiogenesis Simultaneously” (J Med Chem, 2018):

Columns and labels:
Histone deacetylase = format: protein assay, Homo sapiens
ACHN = test: Antiproliferative activity against human ACHN cells after 72 hrs by MTT assay; format: functional, cell-based
KG-1 = test: Antiproliferative activity against human KG1 cells after 72 hrs by MTT assay; format: functional, cell-based; conditions: KG-1, 72 h
[1] = biological target: Vascular endothelial growth factor receptor 3 (Homo sapiens, UniProt P35916); test: Inhibition of VEGFR-3 (unknown origin) after 40 mins by kinase-Glo assay
[2] = biological target: Platelet-derived growth factor receptor beta (Homo sapiens, UniProt P09619); test: Inhibition of PDGFRbeta (unknown origin) after 40 mins by kinase-Glo assay
Method in brief: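 Kinase-Glo luminescent assay run by a contract lab. Compound, kinase, substrate and ATP diluted in kinase buffer and incubated 40 min at room temperature. IC50 obtained by nonlinear regression of normalized dose–response.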

[3] = biological target: Fibroblast growth factor receptor 1 (Homo sapiens, UniProt P11362); test: Inhibition of FGFR1 (unknown origin) after 40 mins by kinase-Glo assay
[4] = Half life in Sprague-Dawley rat at 2 mg/kg, iv by LC-MS/MS analysis; format: ADME, organism-based; conditions: in vivo
Method in brief: (§1)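 Sprague–Dawley rats (N = 6) dosed with the hydrochloride salt, 2 mg/kg IV or 10 mg/kg PO. Jugular vein blood drawn at set time points and kept on ice. Plasma separated by centrifugation, stored at -80 °C, and quantified by LC-MS/MS.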

[5] = Half life in Sprague-Dawley rat at 10 mg/kg, po by LC-MS/MS analysis; format: ADME, organism-based; conditions: in vivo
Method in brief: as §1

[6] = Tmax in Sprague-Dawley rat at 2 mg/kg, iv by LC-MS/MS analysis; format: ADME, organism-based; conditions: in vivo
Method in brief: as §1

[7] = Cmax in Sprague-Dawley rat at 10 mg/kg, po by LC-MS/MS analysis; format: ADME, organism-based; parameters: dose 10 mg/kg, route oral; conditions: in vivo
Method in brief: as §1

[8] = AUC (0 to t) in Sprague-Dawley rat at 2 mg/kg, iv by LC-MS/MS analysis; format: ADME, organism-based; conditions: in vivo
Method in brief: as §1

[9] = AUC (0 to t) in Sprague-Dawley rat at 10 mg/kg, po by LC-MS/MS analysis; format: ADME, organism-based; conditions: in vivo
[10] = MRT (0 to t) in Sprague-Dawley rat at 10 mg/kg, po by LC-MS/MS analysis; format: ADME, organism-based; conditions: in vivo
Method in brief: as §1

[11] = Oral bioavailability in Sprague-Dawley rat at 10 mg/kg by LC-MS/MS analysis; format: ADME, organism-based; conditions: in vivo
Method in brief: as §1

HT-29 = test: Antitumor activity against human HT-29 cells xenografted in BALB/c nu mouse assessed as tumor growth level at 50 mg/kg, po administered for 25 consecutive days measured every 3 days during compound dosing relative to control; format: functional
Method in brief: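 HT-29 cells (1×10^7) implanted s.c. in right flank of male BALB/c-nu mice aged 5–6 weeks. At about 100 mm³ (day 10), mice randomized 6 per group and dosed orally for 25 consecutive days. Controls received PBS with 5% DMSO. T/C is mean RTV (Vt/V0) treated over control. TGI taken from final tumor weights. Student's two-tailed t test.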

Mus musculus = test: Toxicity in nu BALB/c mouse spleen xenografted with human HT-29 cells at 50 mg/kg , po administered for 25 consecutive days by macroscopic analysis; format: organism-based; conditions: in vivo
Method in brief: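 HT-29 xenografted male BALB/c-nu mice dosed orally for 25 days, with PBS (5% DMSO) controls. After treatment mice were sacrificed and dissected, and internal organ injury was examined macroscopically.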

Chain of Fibroblast growth factor receptor 1 (P11362 whole entry): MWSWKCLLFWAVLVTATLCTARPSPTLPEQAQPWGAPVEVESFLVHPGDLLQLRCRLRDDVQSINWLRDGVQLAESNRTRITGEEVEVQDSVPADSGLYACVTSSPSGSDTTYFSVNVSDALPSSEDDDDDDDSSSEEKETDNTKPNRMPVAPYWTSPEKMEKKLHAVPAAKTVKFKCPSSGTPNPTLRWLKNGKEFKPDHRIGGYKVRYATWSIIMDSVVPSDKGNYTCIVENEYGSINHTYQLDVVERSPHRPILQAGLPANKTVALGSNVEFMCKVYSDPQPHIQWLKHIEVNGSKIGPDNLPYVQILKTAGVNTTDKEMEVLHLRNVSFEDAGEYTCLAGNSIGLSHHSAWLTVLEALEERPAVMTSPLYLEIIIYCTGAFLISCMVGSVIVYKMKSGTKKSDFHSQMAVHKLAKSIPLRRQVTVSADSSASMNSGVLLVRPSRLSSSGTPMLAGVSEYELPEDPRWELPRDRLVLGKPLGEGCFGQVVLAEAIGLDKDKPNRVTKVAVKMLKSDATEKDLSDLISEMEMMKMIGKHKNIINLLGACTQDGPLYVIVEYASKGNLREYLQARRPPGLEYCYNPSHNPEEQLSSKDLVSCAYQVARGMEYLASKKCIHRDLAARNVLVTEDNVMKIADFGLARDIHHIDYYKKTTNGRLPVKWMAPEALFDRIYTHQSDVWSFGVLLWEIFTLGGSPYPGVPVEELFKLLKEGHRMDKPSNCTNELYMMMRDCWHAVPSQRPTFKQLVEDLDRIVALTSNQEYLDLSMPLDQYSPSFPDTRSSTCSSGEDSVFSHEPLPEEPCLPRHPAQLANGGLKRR
Chain of Platelet-derived growth factor receptor beta (P09619 whole entry): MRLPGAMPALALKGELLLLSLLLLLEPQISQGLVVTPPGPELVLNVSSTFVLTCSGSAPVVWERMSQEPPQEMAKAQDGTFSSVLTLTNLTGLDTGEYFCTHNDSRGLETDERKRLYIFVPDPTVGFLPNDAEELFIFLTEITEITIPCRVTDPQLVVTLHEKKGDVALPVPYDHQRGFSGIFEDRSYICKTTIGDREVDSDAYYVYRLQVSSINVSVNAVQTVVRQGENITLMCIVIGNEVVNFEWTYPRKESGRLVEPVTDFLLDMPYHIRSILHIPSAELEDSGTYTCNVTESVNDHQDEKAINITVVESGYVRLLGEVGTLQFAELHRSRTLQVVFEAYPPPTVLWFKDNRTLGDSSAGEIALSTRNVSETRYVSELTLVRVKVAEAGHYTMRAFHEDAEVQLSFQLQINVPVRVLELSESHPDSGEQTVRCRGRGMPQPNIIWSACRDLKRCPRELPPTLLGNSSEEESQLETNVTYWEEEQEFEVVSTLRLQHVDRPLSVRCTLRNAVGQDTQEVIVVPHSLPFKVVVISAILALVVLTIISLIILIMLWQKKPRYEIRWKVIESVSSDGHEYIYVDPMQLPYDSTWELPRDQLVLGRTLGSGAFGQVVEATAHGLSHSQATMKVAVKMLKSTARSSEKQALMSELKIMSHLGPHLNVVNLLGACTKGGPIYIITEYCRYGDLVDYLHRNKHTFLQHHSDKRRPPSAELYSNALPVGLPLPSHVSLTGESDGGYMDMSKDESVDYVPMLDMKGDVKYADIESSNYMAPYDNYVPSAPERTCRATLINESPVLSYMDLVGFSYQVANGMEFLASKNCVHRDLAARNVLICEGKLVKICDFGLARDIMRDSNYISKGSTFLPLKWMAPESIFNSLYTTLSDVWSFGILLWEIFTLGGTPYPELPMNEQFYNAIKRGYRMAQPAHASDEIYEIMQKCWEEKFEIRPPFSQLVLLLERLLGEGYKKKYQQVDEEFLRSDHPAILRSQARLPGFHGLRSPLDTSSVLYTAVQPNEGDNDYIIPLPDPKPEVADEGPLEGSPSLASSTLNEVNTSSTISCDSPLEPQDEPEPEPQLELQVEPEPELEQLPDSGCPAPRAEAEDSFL
Chain of Vascular endothelial growth factor receptor 3 (P35916 whole entry): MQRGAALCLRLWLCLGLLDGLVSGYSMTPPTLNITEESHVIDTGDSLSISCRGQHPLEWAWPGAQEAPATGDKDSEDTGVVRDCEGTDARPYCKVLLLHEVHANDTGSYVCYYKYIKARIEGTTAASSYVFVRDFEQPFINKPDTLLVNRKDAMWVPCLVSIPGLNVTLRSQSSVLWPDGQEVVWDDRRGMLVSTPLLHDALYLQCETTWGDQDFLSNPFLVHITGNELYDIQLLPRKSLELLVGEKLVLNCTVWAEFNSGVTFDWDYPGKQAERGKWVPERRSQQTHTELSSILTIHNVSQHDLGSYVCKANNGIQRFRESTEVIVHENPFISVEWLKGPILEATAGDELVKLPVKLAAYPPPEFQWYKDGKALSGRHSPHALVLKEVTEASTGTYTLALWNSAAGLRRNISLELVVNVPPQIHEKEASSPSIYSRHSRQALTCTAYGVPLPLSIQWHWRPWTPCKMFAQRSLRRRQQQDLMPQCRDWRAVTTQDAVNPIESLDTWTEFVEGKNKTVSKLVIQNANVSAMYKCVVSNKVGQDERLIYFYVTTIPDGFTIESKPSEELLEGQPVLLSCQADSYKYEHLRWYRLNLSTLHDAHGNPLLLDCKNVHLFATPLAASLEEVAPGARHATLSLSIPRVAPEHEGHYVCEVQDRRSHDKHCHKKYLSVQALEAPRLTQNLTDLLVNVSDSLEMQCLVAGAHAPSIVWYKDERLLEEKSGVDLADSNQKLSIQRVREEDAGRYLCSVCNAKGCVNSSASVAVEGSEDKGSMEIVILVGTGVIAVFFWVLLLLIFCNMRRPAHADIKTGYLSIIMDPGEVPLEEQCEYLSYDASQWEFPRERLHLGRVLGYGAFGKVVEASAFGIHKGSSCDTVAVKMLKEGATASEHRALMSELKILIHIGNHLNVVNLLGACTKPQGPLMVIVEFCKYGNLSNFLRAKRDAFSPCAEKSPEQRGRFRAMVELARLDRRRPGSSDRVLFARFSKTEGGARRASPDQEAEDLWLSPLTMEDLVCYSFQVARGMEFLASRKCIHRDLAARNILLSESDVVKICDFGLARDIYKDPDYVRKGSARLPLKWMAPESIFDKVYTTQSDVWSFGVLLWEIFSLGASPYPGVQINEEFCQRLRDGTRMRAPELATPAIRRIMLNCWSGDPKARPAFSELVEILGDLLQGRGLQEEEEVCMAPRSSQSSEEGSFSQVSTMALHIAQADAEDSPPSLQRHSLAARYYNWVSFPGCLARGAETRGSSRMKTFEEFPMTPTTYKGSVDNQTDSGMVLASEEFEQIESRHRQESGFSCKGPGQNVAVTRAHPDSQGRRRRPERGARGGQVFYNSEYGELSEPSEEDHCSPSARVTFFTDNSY

- IC50 (Histone deacetylase): 4600 nM
- IC50 (ACHN): > 5000 nM
- IC50 [1]: 46 nM
- IC50 [2]: 88 nM
- IC50 [3]: 192 nM
- half-life [4]: 1.64 h
- half-life [5]: 2.1 h
- Tmax [6]: 4.8 min
- Cmax [7]: 3240 ng/mL
- AUC(0-t) [8]: 2380 ng·h/mL
- AUC(0-t) [9]: 8570 ng·h/mL
- MRT last [10]: 2.54 h
- bioavailability [11]: 72%
Compound: Cc1c2ccc(N(C)c3ccnc(Nc4ccc(C(=O)Nc5ccccc5N)cc4)n3)cc2nn1C
- IC50 (KG-1): 670 nM
- T/C (HT-29): 65%
- Activity (Mus musculus): Non-Toxic
